Test results reported in ChEMBL document CHEMBL1649417, “α,β-Unsaturated carbonyl system of chalcone-based derivatives is responsible for broad inhibition of proteasomal activity and preferential killing of human papilloma virus (HPV) positive cervical cancer cells” (J Med Chem, 2011).
Activity calls are given as the source filed them. No cut-off for these calls is given here.

Columns and labels:
HeLa [1] = assay: Inhibition of proteasome activity in human HeLa cells assessed as induction of ubiquitinG76V-FL reporter level at 1 uM after 8 hrs by luciferase assay
How it was run: (§1)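 HeLa transiently transfected with Ub(G76V)4-FL or CMV-FL control, replated 24 h later at 1×10^4 cells/well, drug added after 18 h attachment. Luciferase measured in cell lysate, RLU expressed as % of control; SE from three independent experiments.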

HeLa [2] = assay: Inhibition of proteasome activity in human HeLa cells assessed as induction of ubiquitinG76V-FL reporter level at 5 nM after 8 hrs by luciferase assay; settings: 1 µM, in the assay text read “at 1 µM” for “at 5 nM”; how it was run: as §1
CaSki (Homo sapiens) = assay: Cytotoxicity against CaSki transformed human cervical carcinoma cells after 48 hrs by XTT assay
HeLa [3] = assay: Cytotoxicity against HPV18 transformed human HeLa cells after 48 hrs by XTT assay; type: functional, cell-based
How it was run: (§2)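 ATCC lines grown in DMEM with 10% FBS, penicillin/streptomycin, 5% CO2; 1,000 cells/well exposed to compound (HeLa and CaSki tested over 100 to 0.01 µM). After treatment, XTT labeling mixture for 4 h, absorbance at 450 nm. Triplicate runs; IC50 is the average of three independent determinations.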

HeLa [4] = assay: Increase of polyubiquitinated accumulation in human HeLa cells at 10 uM after 8 hrs by immunoblotting; type: functional, cell-based
How it was run: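 HeLa cells treated 8 h with or without compound, then lysates immunoblotted for poly-ubiquitinated proteins; β-actin antibody to confirm equal loading; bortezomib positive control.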

[5] = Inhibition of PGPH-like activity of 20S proteasome isolated from human LCL after 30 mins by fluorimetric analysis
How it was run: (§3)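 Semipurified proteasome from lymphoblastoid cells: glass-bead lysis in Tris pH 7.5/MgCl2/DTT/2 mM ATP/sucrose buffer, differential and 100,000g ultracentrifugation. Preincubated with inhibitor 30 min at 37°C, then 45 min at 37°C with Suc-LLVY-AMC (chymotrypsin-like), Boc-LRR-AMC (trypsin-like) or Ac-YVAD-AMC (caspase/PGPH-like) in 50 mM Tris pH 7.5, 5 mM MgCl2, 1 mM DTT. Quenched with 1% SDS; ex 380/em 440 nm; percent inhibition versus untreated.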

[6] = Inhibition of chymotrypsin-like activity of 20S proteasome isolated from human LCL after 30 mins by fluorimetric analysis; how it was run: as §3
[7] = Inhibition of trypsin-like activity of 20S proteasome isolated from human LCL after 30 mins by fluorimetric analysis; how it was run: as §3
SiHa = assay: Cytotoxicity against HPV16 transformed human SiHa cells after 48 hrs by XTT assay; type: functional, cell-based; how it was run: as §2
ME-180 = assay: Cytotoxicity against HPV58 transformed human ME180 cells after 48 hrs by XTT assay; type: functional, cell-based; how it was run: as §2
[8] = Inhibition of calpain up to 50 uM by fluorometric analysis
[9] = Cytotoxicity against human keratinocytes assessed as effect on cell viability at 1.6 to 25 uM after 48 hrs by XTT assay; type: cell-based; settings: keratinocyte
How it was run: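 Primary keratinocytes cultured in defined Keratinocyte-SFM, treated 48 h at the indicated concentrations, 1,000 cells/well. XTT reagent for 4 h, absorbance at 450 nm; viability plotted as fraction of untreated control cultures; triplicate.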

[10] = target: Cathepsin D (Homo sapiens) (UniProt P07339); assay: Inhibition of cathepsin D up to 50 uM by fluorometric analysis
Cathepsin D (Homo sapiens), sequence (P07339 65-162 limits assumed): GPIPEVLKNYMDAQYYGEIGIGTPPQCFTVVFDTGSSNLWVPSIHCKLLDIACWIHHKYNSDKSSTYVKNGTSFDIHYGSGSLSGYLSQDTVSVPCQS
Cathepsin D (Homo sapiens), sequence (P07339 169-412 limits assumed): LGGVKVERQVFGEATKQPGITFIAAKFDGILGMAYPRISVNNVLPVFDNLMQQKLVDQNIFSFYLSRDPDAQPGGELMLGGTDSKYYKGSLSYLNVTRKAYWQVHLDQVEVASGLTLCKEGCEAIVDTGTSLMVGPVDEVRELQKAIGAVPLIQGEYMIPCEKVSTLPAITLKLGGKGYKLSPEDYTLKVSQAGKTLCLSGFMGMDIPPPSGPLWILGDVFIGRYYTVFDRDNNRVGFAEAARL

Structure (SMILES)	IC50 (CaSki (Homo sapiens)) [µM]	IC50 (HeLa [3]) [µM]	Activity (HeLa [4])	also measured
CC(C)C[C@H](NC(=O)[C@H](Cc1ccccc1)NC(=O)c1cnccn1)B(O)O				inhibition (HeLa [1]): Active; inhibition (HeLa [2]): Active
NCCCC[C@H](NC(=O)N1C/C(=C\c2ccc(Cl)c(Cl)c2)C(=O)/C(=C/c2ccc(Cl)c(Cl)c2)C1)C(=O)O	> 50	> 50		
O=C(O)CC[C@H](NC(=O)N1C/C(=C\c2ccc(Cl)c(Cl)c2)C(=O)/C(=C/c2ccc(Cl)c(Cl)c2)C1)C(=O)N[C@@H](CC(=O)O)C(=O)O	> 50	> 50		
N=C(N)NCCC[C@H](NC(=O)[C@H](CCCCN)NC(=O)N1C/C(=C\c2ccc(Cl)c(Cl)c2)C(=O)/C(=C/c2ccc(Cl)c(Cl)c2)C1)C(=O)O	> 50	> 50		
O=C1/C(=C/c2ccc(Cl)c(Cl)c2)CN(C(=O)N[C@@H](Cc2ccc(O)cc2)C(=O)O)C/C1=C\c1ccc(Cl)c(Cl)c1	10	10	Active	IC50 [5]: > 10 µM; IC50 [6]: 4.2 µM; IC50 [7]: 8.4 µM
O=C1/C(=C/c2ccc(Cl)c(Cl)c2)CN(C(=O)N[C@@H](Cc2ccccc2)C(=O)O)C/C1=C\c1ccc(Cl)c(Cl)c1	1.5	0.32	Active	Activity (SiHa): Dose-dependent effect; Activity (ME-180): Dose-dependent effect; IC50 [5]: 6.2 µM; IC50 [6]: 4.8 µM; inhibition (HeLa [1]): Active; IC50 [7]: 6.6 µM; inhibition [8]: inactive; Activity [9]: Non-toxic; inhibition (HeLa [2]): Active; inhibition [10]: inactive
CC(C)C[C@H](NC(=O)N1C/C(=C\c2ccc(Cl)c(Cl)c2)C(=O)/C(=C/c2ccc(Cl)c(Cl)c2)C1)C(=O)O	20	10	Active	IC50 [5]: > 10 µM; IC50 [6]: 9.3 µM; IC50 [7]: > 10 µM
O=C(O)CC[C@H](NC(=O)N1C/C(=C\c2ccc(Cl)c(Cl)c2)C(=O)/C(=C/c2ccc(Cl)c(Cl)c2)C1)C(=O)O	> 50	> 50	inactive	
O=C1/C(=C/c2ccc(Cl)c(Cl)c2)CN(C(=O)N[C@@H](Cc2ccccc2)C(=O)N[C@@H](Cc2ccc(O)cc2)C(=O)O)C/C1=C\c1ccc(Cl)c(Cl)c1	> 50	> 50		
N=C(N)NCCC[C@H](NC(=O)N1C/C(=C\c2ccc(Cl)c(Cl)c2)C(=O)/C(=C/c2ccc(Cl)c(Cl)c2)C1)C(=O)N[C@@H](CCCCN)C(=O)O	> 50	> 50		
CN1C/C(=C\c2ccc(B(O)O)cc2)C(=O)/C(=C/c2ccc(B(O)O)cc2)C1	9	8		
